Assay results: BindingDB's records for doi:10.1021/jm970034q (Oxis International, 1998)

Molecular target: T1, Polyunsaturated fatty acid 5-lipoxygenase (Rattus norvegicus, UniProt P12527)
T1 sequence (P12527 whole entry): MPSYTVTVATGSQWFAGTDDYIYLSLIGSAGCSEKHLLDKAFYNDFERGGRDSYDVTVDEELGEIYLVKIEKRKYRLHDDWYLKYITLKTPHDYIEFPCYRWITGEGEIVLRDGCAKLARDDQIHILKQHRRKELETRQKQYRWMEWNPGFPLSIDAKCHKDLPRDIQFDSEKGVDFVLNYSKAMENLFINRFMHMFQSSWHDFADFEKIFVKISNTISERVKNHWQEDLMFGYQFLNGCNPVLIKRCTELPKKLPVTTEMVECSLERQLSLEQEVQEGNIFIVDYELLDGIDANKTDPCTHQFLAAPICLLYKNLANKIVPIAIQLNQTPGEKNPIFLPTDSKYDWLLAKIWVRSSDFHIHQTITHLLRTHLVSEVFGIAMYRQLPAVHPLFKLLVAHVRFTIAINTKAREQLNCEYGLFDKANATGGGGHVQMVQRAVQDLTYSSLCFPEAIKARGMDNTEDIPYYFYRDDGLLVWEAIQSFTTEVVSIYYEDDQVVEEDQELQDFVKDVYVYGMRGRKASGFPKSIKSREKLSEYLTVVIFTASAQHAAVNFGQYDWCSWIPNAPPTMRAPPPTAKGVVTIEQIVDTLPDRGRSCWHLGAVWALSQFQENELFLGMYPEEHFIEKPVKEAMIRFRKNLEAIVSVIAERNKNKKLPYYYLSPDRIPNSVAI
Test: Inhibitory activity against 5-lipoxygenase obtained from rat basophilic leukemia cells
Summary of the method: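 IC50 was determined against 5-LO in a broken RBL-1 cell assay, using a crude enzyme preparation from rat basophilic leukemia cells.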

- IC50: 300 nM
Structure (SMILES): Oc1oc(CCC#Cc2ccccc2CSc2ccccc2)c(O)c1O [3,4-Dihydroxy-5-[4-(2-phenylsulfanylmethyl-phenyl)-but-3-ynyl]-5H-furan-2-one]
